ChEMBL document CHEMBL2346548, “Design, synthesis, and structure-activity relationship studies of tryptanthrins as antitubercular agents” (J Nat Prod, 2013)

Legend:
[1] = biological target: CYP2C9 (Homo sapiens, UniProt P11712); assay: Inhibition of human recombinant CYP2C9 at 10 uM incubated for 80 mins at 37 degC using 7-methoxy-4-trifluoromethylcoumarin substrate; format: ADME; details: recombinant CYP2C9, probe 7-methoxy-4-trifluoromethylcoumarin
[2] = Protein binding in human plasma at 10 uM incubated for 8 hrs at 37 degC by equilibrium dialysis method; format: ADME, cell-free; details: read-out: PPB (converted)
Summary of the method: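 Equilibrium dialysis: 10 μM compound in 1% DMSO in human plasma vs 0.05 M phosphate buffer pH 7.5 across 12–14 K cutoff membrane, at least 8 h at 37 °C; HPLC-photodiode detection at 230 nm; duplicate means.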

[3] = test system: Mycobacterium tuberculosis; assay: Antitubercular activity against Mycobacterium tuberculosis Erdman ATCC 35801 infected in C57BL/6 mouse assessed as viable bacterial load in spleen at 200 mg/kg twice daily through gavage 5 days per week for 4 weeks starting on 10th day post-infection (reference value: 4.79 +/- 0.21 log10CFU/spleen); format: functional
[4] = test system: Salmonella typhimurium; assay: Mutagenicity in Salmonella typhimurium TA98 assessed as mean revertant colonies at 0.25 to 240 ug/well in absence of rat liver S9 fraction; format: toxicity, organism-based; details: salmonella enterica subsp. enterica serovar typhimurium
Summary of the method: (§1)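 MicroAmes: strains preincubated with or without Aroclor-induced rat liver S9, duplicate wells, six concentrations 0.25–250 μg equivalents/well; DMSO vehicle, 4-nitroquinoline-N-oxide (−S9) and 2-aminoanthracene (+S9) positive controls; revertant colonies counted; cytotoxicity noted as reduced revertants or background lawn; precipitation recorded.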

[5] = biological target: CYP3A4 (Homo sapiens, UniProt P08684); assay: Inhibition of human recombinant CYP3A4 at 10 uM incubated for 30 mins at 37 degC using 7-benzyloxy-4-(trifluoromethyl)coumarin substrate; format: ADME; details: recombinant CYP3A4, probe 7-benzyloxy-4-(trifluoromethyl)coumarin
Sequence of CYP3A4 (P08684 whole entry): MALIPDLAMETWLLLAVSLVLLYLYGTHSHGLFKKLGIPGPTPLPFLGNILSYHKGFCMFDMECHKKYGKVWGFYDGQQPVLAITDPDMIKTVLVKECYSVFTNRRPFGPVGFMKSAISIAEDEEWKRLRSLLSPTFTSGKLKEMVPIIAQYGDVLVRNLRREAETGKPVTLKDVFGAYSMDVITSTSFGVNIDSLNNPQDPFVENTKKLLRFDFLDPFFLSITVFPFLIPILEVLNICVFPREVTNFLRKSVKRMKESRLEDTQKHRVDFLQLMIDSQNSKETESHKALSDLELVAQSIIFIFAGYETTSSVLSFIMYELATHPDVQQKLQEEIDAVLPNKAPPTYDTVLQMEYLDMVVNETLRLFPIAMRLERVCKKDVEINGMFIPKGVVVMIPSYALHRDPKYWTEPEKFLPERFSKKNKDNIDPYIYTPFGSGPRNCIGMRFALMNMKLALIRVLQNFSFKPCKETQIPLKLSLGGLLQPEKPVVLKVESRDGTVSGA

[6] = test system: Salmonella typhimurium; assay: Mutagenicity in Salmonella typhimurium TA100 assessed as mean revertant colonies at 0.25 to 240 ug/well in presence of rat liver S9 fraction; format: toxicity, organism-based; details: salmonella enterica subsp. enterica serovar typhimurium; summary of the method: as §1
[7] = test system: Salmonella typhimurium; assay: Mutagenicity in Salmonella typhimurium TA100 assessed as mean revertant colonies at 0.25 to 240 ug/well in absence of rat liver S9 fraction; format: toxicity, organism-based; details: salmonella enterica subsp. enterica serovar typhimurium; summary of the method: as §1
[8] = test system: Salmonella typhimurium; assay: Toxicity in Salmonella typhimurium TA100 assessed as compound level per well causing cytotoxicity at 0.25 to 240 ug/well in absence of rat liver S9 fraction; format: organism-based; details: salmonella enterica subsp. enterica serovar typhimurium; summary of the method: as §1
[9] = Tmax in Sprague-Dawley rat at 20 mg/kg, po; format: ADME, organism-based; design: dose 20 mg/kg, route oral; details: in vivo
[10] = Cmax in C57BL/6 mouse at 40 mg/kg, po formulated in 20% DMSODMSO, 20% PEG400, 60% (30% HP-beta-CD in water); format: ADME, organism-based; design: dose 40 mg/kg, route oral; details: in vivo
Summary of the method: (§2)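 Female C57BL/6 mice, single 40 mg/kg oral gavage; three mice per time point; plasma at 30 min to 24 h, LC-MS; noncompartmental parameters reported as means.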

[11] = test system: Mycobacterium tuberculosis; assay: Antitubercular activity against Mycobacterium tuberculosis Erdman ATCC 35801 infected in C57BL/6 mouse assessed as viable bacterial load in lung at 200 mg/kg/day through gavage 5 days per week for 4 weeks starting on 10th day post-infection (reference value: 6.49 +/- 0.10 log10CFU/lung); format: functional
[12] = Tmax in C57BL/6 mouse at 40 mg/kg, po formulated in 0.1% SLS; format: ADME, organism-based; design: dose 40 mg/kg, route oral; details: in vivo; summary of the method: as §2

Sequence of CYP2C9 (P11712 whole entry): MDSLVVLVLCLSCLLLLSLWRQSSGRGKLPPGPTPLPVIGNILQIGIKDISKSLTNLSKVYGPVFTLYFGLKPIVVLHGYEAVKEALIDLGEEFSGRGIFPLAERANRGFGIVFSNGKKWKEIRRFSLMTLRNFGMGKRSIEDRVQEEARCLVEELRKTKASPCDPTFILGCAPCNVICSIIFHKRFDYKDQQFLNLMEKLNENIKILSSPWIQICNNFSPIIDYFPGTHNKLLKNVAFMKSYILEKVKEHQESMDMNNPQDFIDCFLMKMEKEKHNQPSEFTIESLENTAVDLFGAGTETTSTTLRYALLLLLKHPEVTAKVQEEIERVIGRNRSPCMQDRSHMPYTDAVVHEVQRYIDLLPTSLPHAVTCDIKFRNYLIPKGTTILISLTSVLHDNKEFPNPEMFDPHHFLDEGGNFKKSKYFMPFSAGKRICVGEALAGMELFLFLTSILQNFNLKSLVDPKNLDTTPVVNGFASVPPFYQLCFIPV

O=C1C2=Nc3ccccc3CN2c2ccc(Cl)cc21
inhibition at 80 min, 10 µM [1]: 27% | fraction unbound at 8 h, 10 µM [2]: 0.013 | log10cfu [3]: 4.89 | Activity [4]: Non-toxic | inhibition at 0.5 h, 10 µM [5]: 1% | Activity [6]: Non-toxic | Activity [7]: Non-toxic | Activity [8]: >= 2.5 ug | Tmax [9]: 2 h | Cmax [10]: 371 ng/mL | log10cfu [11]: 6.58 | Tmax [12]: 1 h
